Experimental data from ChEMBL document CHEMBL5226322, “Harnessing the Role of HDAC6 in Idiopathic Pulmonary Fibrosis: Design, Synthesis, Structural Analysis, and Biological Evaluation of Potent Inhibitors” (J Med Chem, 2021).
Values after ≈ are worked out from the molar mass of the structure shown. Active and inactive are the calls of the source. The rule behind the calls is not given here.

Experiments:
[1] = Solubility of the compound at pH 7.4 PBS buffer incubated for 24 hrs by HPLC-UV analysis; assay type: physicochemical; conditions: pH 7.4, 24 h
Method in brief: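 Compound from 10 mM DMSO stock diluted to 250 μM (2.5% DMSO), either in 50 mM acetic acid (pH 3.0) or in 50 mM aqueous PBS (pH 7.4). Shaken 24 h at 25 °C, PTFE-filtered and diluted 1:2. Quantified by RP-18 HPLC-UV at 254 nm against a 250 μM standard in MeCN/water. Run in triplicate and averaged.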

[2] = Metabolic stability in human liver microsome assessed as half life at 5 uM in presence of NADPH incubated up to 60 mins by HPLC analysis; assay type: ADME; conditions: microsomes, 1 h
NIH3T3 [3] = experiment: Cytotoxicity in mouse NIH3T3 cells assessed as reduction in cell viability at 25 uM incubated for 24 hrs by neutral red uptake method based UV/visible spectrophotometer analysis; assay type: toxicity; conditions: nih3t3, 24 h
Method in brief: (§1)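 NIH3T3 mouse fibroblasts grown in DMEM with 10% FCS, L-glutamine/pen-strep and non-essential amino acids (37 °C, 5% CO2). Exposed 24 h to compound diluted from a DMSO stock into medium. Viability measured by Neutral Red uptake: 3 h in NR medium, then acetic acid/ethanol desorb, absorbance at 540 nm. Student's t-test, p<0.05.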

NIH3T3 [4] = experiment: Cytotoxicity in mouse NIH3T3 cells assessed as reduction in cell viability at 50 uM incubated for 24 hrs by neutral red uptake method based UV/visible spectrophotometer analysis; assay type: toxicity; conditions: nih3t3, 24 h; method in brief: as §1
Heart [5] = experiment: Cardiotoxicity in Langendorff-perfused Sprague-Dawley rat heart assessed as effect on HR at 0.1 uM by ECG analysis (reference value: 235.7 +/-8.3 bpm); assay type: toxicity, tissue-based
Heart [6] = experiment: Cardiotoxicity in Langendorff-perfused Sprague-Dawley rat heart assessed as effect on HR at 10 uM by ECG analysis (reference value: 235.7 +/-8.3 bpm); assay type: toxicity, tissue-based
Heart [7] = experiment: Cardiotoxicity in Langendorff-perfused Sprague-Dawley rat heart assessed as effect on RR time at 10 uM by ECG analysis (reference value: 257.2 +/-8.1 milliseconds); assay type: toxicity, tissue-based
Heart [8] = experiment: Cardiotoxicity in Langendorff-perfused Sprague-Dawley rat heart assessed as effect on PQ interval time at 0.01 uM by ECG analysis (reference value: 43.6 +/-2.5 milliseconds); assay type: toxicity, tissue-based
Heart [9] = experiment: Cardiotoxicity in Langendorff-perfused Sprague-Dawley rat heart assessed as effect on QT interval time at 1 uM by ECG analysis (reference value: 76.2 +/-2.9 milliseconds); assay type: toxicity, tissue-based
Homo sapiens [10] = species on record: Homo sapiens; experiment: Antifibrotic activity in TGF-beta1-induced human Lung parenchyma assessed as inhibition of collagen 1 mRNA expression at 4.1 uM incubated upto 7 days by qRT-PCR analysis; assay type: functional; conditions: time <= 7.0 day
Method in brief: (§2)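 Human lung parenchyma pieces (2 mm³) cultured in DMEM with TGF-β1 (10 ng/mL) plus compound at 0.41 or 4.1 μM or vehicle (0.1% DMSO). Tissue collected on day 7, homogenized, total RNA purified, then qRT-PCR for HDAC6, collagen I, collagen III, αSMA and fibronectin. Relative expression by the 2^-Ct method; n=3, paired t test.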

Homo sapiens [11] = species on record: Homo sapiens; experiment: Antifibrotic activity in TGF-beta1-induced human Lung parenchyma assessed as inhibition of collagen 3 mRNA expression at 4.1 uM incubated upto 7 days by qRT-PCR analysis; assay type: functional; conditions: time <= 7.0 day; method in brief: as §2
Homo sapiens [12] = species on record: Homo sapiens; experiment: Antifibrotic activity in TGF-beta1-induced human Lung parenchyma assessed as inhibition of HDAC6 mRNA expression at 4.1 uM incubated upto 7 days by qRT-PCR analysis; assay type: functional; conditions: time <= 7.0 day; method in brief: as §2
[13] = Toxicity in zebra fish embryo assessed as mild cardiac edema at 100 uM […]; design: species or system Danio rerio; conditions: zebrafish
Method in brief: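 Wildtype Tübingen zebrafish larvae reared at 28.5 °C (14 h light/10 h dark) in embryo medium with methylene blue. From 3 days old, exposed for 2 days to 1, 10, 25, 50 or 100 µM in embryo medium, or 0.1% DMSO vehicle. 4 larvae per well in 400 µL, 8 larvae per group. Larvae scored for swim bladder inflation and cardiac edema.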

Row | Compound | solubility [1] [µM] | t1/2 [2] [min] | Activity (NIH3T3 [3]) [%] | Activity (NIH3T3 [4]) [%] | Activity (Heart [5]) [bpm] | Activity (Heart [6]) [bpm] | Time (Heart [7]) [ms] | Time (Heart [8]) [ms] | Time (Heart [9]) [ms] | Activity (Homo sapiens [10]) | Activity (Homo sapiens [11]) | Activity (Homo sapiens [12]) | Activity [13]
1 | CN1CCC2(CC1)c1ccccc1N(Cc1ccc(C(=O)NO)cc1)C2c1ccccc1F (racemic) | 285 (≈ 127 µg/mL) | 51.68 |  |  |  |  |  |  |  |  |  |  | 
2 | CC1(C)c2ccccc2N(Cc2ccc(C(=O)NO)cc2)C1c1cccnc1 (racemic) |  |  | 87 | 71 | 238.1 | 207.9 | 294.1 | 44.1 | 76.4 | Active | Active | Active | Toxic
